Results on 19 molecules are retold here after ChEMBL document CHEMBL1122480, “Synthesis and pharmacological studies of 4,4-disubstituted piperidines: a new class of compounds with potent analgesic properties” (J Med Chem, 1983).

The structures appear in SMILES notation. Some results are limits rather than exact numbers.

Assay [1] relates to Mus musculus. Description: Analgesic activity in tail flick test, oral administration. As to conditions: Mus musculus, Tail, po; read-out: ED50. The class given is functional. In short, it runs like this: (§1)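 Mouse tail-flick test against a noxious heat stimulus (D'Amour–Smith method), with drug given by the stated route. […] Where no exact ED50 was obtained, the percentage of animals showing analgesia is reported.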
On the technique in general: Thermal pain tests record how soon the animal reacts.

The subject of assay [2] is Mus musculus. Description: Analgesic activity using PQW test, oral administration. The class given is functional. As to conditions: Mus musculus, po; read-out: ED50. Summed up:
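Oral drug in mice, followed by phenylbenzoquinone-induced writhing. Analgesia is scored as fewer abdominal contractions in a group of five animals than in a control group. ED50 is the dose that reduces contractions by 50%, estimated graphically by the Litchfield method. Otherwise the percentage of animals showing analgesia is given.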

In assay [3] the test system is Mus musculus. The assay can be described thus: Analgesic activity in tail flick test, subcutaneous administration. As to conditions: Mus musculus, Tail, sc; read-out: ED50. The class given is functional. Summed up:
as §1

The target of assay [4] is T1, Opioid receptor (Rattus norvegicus, UniProt P33533+P34975+P33535). Description: Inhibition of [3H]naloxone binding to rat brain membrane with 100 mM NaCl.
The target in assay [5] is T1, Opioid receptor. The assay can be described thus: Inhibition of [3H]-Naloxone binding to rat brain membrane without NaCl.
Assay [6] concerns Mus musculus. The assay can be described thus: 5 HTP (5-hydroxytryptophan) antagonism in mouse 0.5 hr after subcutaneous administration (0.003-0.1 dose range). Type of assay: functional. Particulars: sc. In short, it runs like this: (§2)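 Mice received drug sc over the stated dose range, then DL-5-hydroxytryptophan to induce head twitches. ED50 is the dose that cut the mean number of head twitches by 50% versus a saline-treated control group (N = 5-10). It was estimated graphically by the Litchfield method.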

Assay [7] concerns Mus musculus. The assay can be described thus: 5 HTP (5-hydroxytryptophan) antagonism in mouse 0.5 h after subcutaneous administration (0.03-0.1 dose range). Type of assay: functional. Particulars: sc. In short, it runs like this: as §2

Broadly, the ED50 is the dose at which the effect has come halfway, by size or by number of responders. Consider `Cc1ccc(CCN2CCC(O)(C(C)C(=O)N(C)C3CCCCC3)CC2)cc1.Cl` (configuration not stated), for which the ED50 is 100 mg/kg in the assay on Mus musculus [1], less than 56 mg/kg in the assay on Mus musculus [2] and greater than 3.2 mg/kg in the assay with Mus musculus [3].
As a reminder, the IC50 is the concentration needed to halve the response being measured. A high value points to weaker potency in that assay. As for `COc1ccccc1N(C)C(=O)C(C)C1(O)CCN(CCc2ccccc2Cl)CC1.O=C(O)/C=C\C(=O)O` (configuration not stated), the IC50 is listed as 51 nM on Opioid receptor [4] and 3.3 nM at Opioid receptor [5]. Moreover, the values for the ED50 with Mus musculus [1], with Mus musculus [2] and in the assay on Mus musculus [3] were greater than 18 mg/kg, 18 mg/kg and 0.68 mg/kg, respectively.
In the case of `C=CCN(C(=O)C(C)C1(O)CCN(CCc2ccccc2Cl)CC1)C1CCCCC1.O=C(O)/C=C\C(=O)O` (configuration not stated), the IC50 on Opioid receptor [4] is listed as 20 nM; on Opioid receptor [5], 2.4 nM. In addition, the 50% effective dose (ED50) in the assay with Mus musculus [2] was less than 32 mg/kg; in the assay on Mus musculus [3], 4 mg/kg.
Consider `CC(C(=O)N(C)c1ccc(Cl)cc1)C1(O)CCN(CCc2ccccc2Cl)CC1.O=C(O)/C=C/C(=O)O` (configuration not stated), for which the 50% effective dose (ED50) is greater than 56 mg/kg in the assay with Mus musculus [1], 9.7 mg/kg with Mus musculus [2] and 6.8 mg/kg with Mus musculus [3].
On the same counts, the results for `Br.CC(C)C(C(=O)N(C)C1CCCCC1)C1(O)CCN(CCc2ccccc2Cl)CC1` (configuration not stated) are greater than 100 mg/kg, less than 56 mg/kg and greater than 56 mg/kg.
For `CCCCC(C(=O)N(C)C1CCCCC1)C1(O)CCN(CCc2ccccc2Cl)CC1.O=C(O)/C=C/C(=O)O` (configuration not stated), the results for the ED50 in the assay on Mus musculus [1], in the assay with Mus musculus [2] and with Mus musculus [3] were greater than 100 mg/kg, greater than 56 mg/kg and greater than 56 mg/kg, respectively.
In the case of `CN1CC[C@]23c4c5ccc(O)c4O[C@H]2[C@@H](O)C=C[C@H]3[C@H]1C5` [MORPHINE], the 50% effective dose (ED50) in the assay on Mus musculus [1] is 23 mg/kg; with Mus musculus [2] it was 1.4 mg/kg; in the assay with Mus musculus [3], 3.4 mg/kg.
Regarding `CN(C(=O)C1(C2(O)CCN(CCc3ccccc3Cl)CC2)CC1)C1CCCCC1.O=C(O)/C=C\C(=O)O`, the ED50 is greater than 56 mg/kg in the assay with Mus musculus [2] and 10 mg/kg with Mus musculus [3].
On the same counts, the results for `Br.COc1cccc(CCN2CCC(O)(C(C)C(=O)N(C)C3CCCCC3)CC2)c1` (configuration not stated) are greater than 18 mg/kg and 18 mg/kg.
Take `CCCCN(CCCC)C(=O)C(C)C1(O)CCN(CCc2ccccc2Cl)CC1.O=C(O)/C=C/C(=O)O` (configuration not stated): the ED50 in the assay with Mus musculus [1] was less than 100 mg/kg; with Mus musculus [2], less than 30 mg/kg; in the assay with Mus musculus [3] it was less than 50 mg/kg.
With `CCOc1ccccc1N(C)C(=O)C(C)C1(O)CCN(CCc2ccccc2Cl)CC1.O=C(O)/C=C/C(=O)O` (configuration not stated), the figures for the half-maximal inhibitory concentration (IC50) on Opioid receptor [4] and at Opioid receptor [5] were 10 nM and 0.98 nM, respectively. Besides, the median effective dose (ED50) in the assay on Mus musculus [1] is less than 32 mg/kg; in the assay on Mus musculus [2], 1.8 mg/kg; with Mus musculus [3], 0.51 mg/kg.
On the same counts, the results for `C=CCN(C(=O)C(C)C1(O)CCN(CCc2ccccc2Cl)CC1)c1ccccc1OC.O=C(O)/C=C\C(=O)O` (configuration not stated) are 2.9 nM, 0.41 nM, 7.6 mg/kg, 0.56 mg/kg and 0.09 mg/kg.
As for `CC(C(=O)N(C1CCCCC1)C(C)(C)C)C1(O)CCN(CCc2ccccc2Cl)CC1.O=C(O)/C=C/C(=O)O` (configuration not stated), the median effective dose (ED50) in the assay with Mus musculus [1] is greater than 56 mg/kg; with Mus musculus [2], less than 56 mg/kg; in the assay with Mus musculus [3] it was greater than 10 mg/kg.
Regarding `CCCCNC(=O)C(C)C1(O)CCN(CCc2ccccc2Cl)CC1` (configuration not stated), the 50% effective dose (ED50) was less than 100 mg/kg in the assay with Mus musculus [1], greater than 32 mg/kg in the assay on Mus musculus [2] and greater than 18 mg/kg with Mus musculus [3].
Take `C#CCN(C(=O)C(C)C1(O)CCN(CCc2ccccc2Cl)CC1)c1ccccc1OC.O=C(O)/C=C\C(=O)O` (configuration not stated): the IC50 came to 4.2 nM at Opioid receptor [4] and 0.41 nM on Opioid receptor [5]. Besides, the values for the 50% effective dose (ED50) in the assay on Mus musculus [1], in the assay with Mus musculus [2] and in the assay with Mus musculus [3] were 5.4 mg/kg, 0.56 mg/kg and 0.13 mg/kg, respectively.
Take `CN1CCC(=C2c3ccccc3CCc3sccc32)CC1` [PIZOTYLINE]: the 50% effect level in the assay on Mus musculus [6] (ED50) was put at a dose of 0.015 mg/kg.
For `CCN(C(=O)C(C)C1(O)CCN(CCc2ccccc2Cl)CC1)c1ccccc1OC.O=C(O)/C=C/C(=O)O` (configuration not stated), the values for the IC50 at Opioid receptor [4] and at Opioid receptor [5] were 6.3 nM and 0.94 nM, respectively. Also, the ED50 with Mus musculus [1] was 4.9 mg/kg; in the assay with Mus musculus [2], 56 mg/kg; in the assay with Mus musculus [3], 0.07 mg/kg; in the assay with Mus musculus [7], 0.07 mg/kg.
Consider `CCN(C(=O)C(C)(C)C1(O)CCN(CCc2ccccc2Cl)CC1)c1ccccc1OC.O=C(O)/C=C/C(=O)O`, for which the half-inhibitory concentration (IC50) on Opioid receptor [4] was 35 nM; on Opioid receptor [5], 7.5 nM. Besides, the ED50 is greater than 100 mg/kg in the assay on Mus musculus [1], greater than 18 mg/kg in the assay with Mus musculus [2] and greater than 56 mg/kg in the assay with Mus musculus [3].
In the case of `CC(C(=O)N(C1CCCCC1)C1CCCCC1)C1(O)CCN(CCc2ccccc2Cl)CC1.Cl` (configuration not stated), the 50% effective dose (ED50) with Mus musculus [1] is greater than 100 mg/kg; with Mus musculus [2], less than 56 mg/kg; in the assay with Mus musculus [3], greater than 56 mg/kg.
